The text below walks through data of the RNAGym collection of RNA variant scans (doi:10.1038/s41586-018-0170-7).

B1: tRNA (parent)
chain: GUUCCGUUGGCGUAAUGGUAACGCGUCUCCCUCCUAAGGAGAAGACUGCGGGUUCGAGUCCCGUACGGAACG

The variants in this data set derive from B1. Briefly: yeast fitness, log relative to wild type (ln ratio); higher = fitter; tRNA-Arg(CCU), competitive growth, 37 C, 1 M NaCl. An outline of the steps:
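Fitness is the natural log of a genotype's generation count divided by that of the wild type. A combinatorial library of tRNA-Arg(CCU) variants sat on a HIS3 centromeric plasmid in BY4742 lacking the chromosomal gene, from two independent transformations. Pools grew 4 generations in SC-HIS at 30 °C, then ~6.5 generations (~26.5 h) in SC-HIS 1M NaCl at 37 °C, with three outputs per input. Generations came from OD-scaled log2 output/input frequency, inverse-variance weighted across replicates, with variants counted by 125 bp paired-end Illumina sequencing.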
With U2G G6U A43C C46U C66U A70U C71U, the “yeast fitness (ln)” value is -0.22.
For the variant G1A G6A C46U, the “yeast fitness (ln)” value was -0.0333.
Take U2C G6U A43C C66U A69G A70U C71U: the “yeast fitness (ln)” value was -0.479.
As for G6U C66A A69G A70G, the “yeast fitness (ln)” value is -0.0205.
As for U2G G6U A43C C46U C66A A70U C71U, the figure is -0.135; as for G6A C66A A70G, -0.0871; as for G1A C27U C66U A69G C71U, -0.285.
With U2C G6U C66U A69G A70G the figure was -0.103; with G6A A43C C46U C66A C71U, -0.229.
With U2G G6U C66U A69G A70G, the “yeast fitness (ln)” value is -0.251.
With G1A C27U C46U C66U A69G A70G C71U, the “yeast fitness (ln)” value is -0.255.
With G1A C27U A43C C66A A70G C71U, the “yeast fitness (ln)” value was -0.35.
With G1A U2G G6U C66U A70G C71U, the “yeast fitness (ln)” value is -0.264.
On to G1A C27U A43C C46U C66A A70U C71U, for which the “yeast fitness (ln)” value was -0.359.
Consider G1A G6U A43C C46U A69G A70G C71U, for which the “yeast fitness (ln)” value was -0.321.
U2C G6A A43C A70G C71U: the “yeast fitness (ln)” value is -0.129.
On to U2G C27U A43C C66U A70G, for which the “yeast fitness (ln)” value was -0.257.
In the case of U2G C27U A43C C66U A70U, the “yeast fitness (ln)” value was -0.205.
G1A G6U C27U C66A A70U: the “yeast fitness (ln)” value is -0.407.
On to G1A U2C G6A C27U A43C C46U C66U A70U C71U, for which the “yeast fitness (ln)” value is -0.252.
For G1A U2G G6U C27U C46U C66A A70U C71U, the “yeast fitness (ln)” value was -0.0752.
In the case of C27U A69G, the “yeast fitness (ln)” value was -0.0417.
Regarding G6U C27U A43C C46U C66A A70U C71U, the “yeast fitness (ln)” value was -0.357.
With G1A U2C C27U A43C A69G A70U, the “yeast fitness (ln)” value is -0.307.
Regarding U2C G6U C46U A70U, the “yeast fitness (ln)” value is -0.0445.
With G6U C66U A70G C71U, the “yeast fitness (ln)” value was -0.168.
With U2G A43C C66U A69G A70G C71U the figure was -0.304; with G1A G6U C27U C46U C66A A69G C71U, -0.187; with U2C G6U C27U C46U A70G, -0.0953.
In the case of G1A U2C G6A C27U A70U C71U, the “yeast fitness (ln)” value is -0.109.
In the case of U2C C27U A43C C66U A69G A70G, the “yeast fitness (ln)” value was -0.332.
With G1A C27U A43C C46U C66U A70U C71U the figure was -0.469.
With G1A G6U C27U A43C C66U A69G A70U the figure was -0.469; with G1A U2G C27U A43C C66U, -0.123.
With U2C G6U C27U A43C C46U, the “yeast fitness (ln)” value is -0.0629.
Consider U2G C46U C66A A69G A70U C71U, for which the “yeast fitness (ln)” value is -0.34.
Regarding G1A C27U A43C A70U C71U, the “yeast fitness (ln)” value is -0.269.
For U2C G6U C27U C66A A69G A70G, the “yeast fitness (ln)” value was -0.0927.
As for G1A U2G G6U C27U A43C C66A A69G A70G C71U, the “yeast fitness (ln)” value is -0.461.
Take G1A U2G G6U C27U A43C C46U C66U A70U: the “yeast fitness (ln)” value was -0.383.
As to G1A G6A C27U A43C C71U, the “yeast fitness (ln)” value was -0.213.
Consider G1A U2C G6U C66U A70G C71U, for which the “yeast fitness (ln)” value is -0.0525.
With G1A U2C G6U C27U A43C C46U A70G the figure was -0.207; with U2G C27U A43C C46U C66A A70G, -0.16.
Turning to G6A A43C C46U C66A, the “yeast fitness (ln)” value is -0.0495.
Regarding G1A U2G C27U A43C C46U C66U A69G A70G C71U, the “yeast fitness (ln)” value was -0.3.
C46U C66A A70G C71U: the “yeast fitness (ln)” value was -0.0671.
Turning to A43C C66U C71U, the “yeast fitness (ln)” value was -0.206.
As to G1A U2G C27U A43C C46U C66A, the “yeast fitness (ln)” value was -0.106.
Turning to U2G G6U C46U C66A C71U, the “yeast fitness (ln)” value is -0.0521.
Take G1A U2G G6U C27U A43C A70G C71U: the “yeast fitness (ln)” value is -0.588.
On to U2G C46U C66U A69G C71U, for which the “yeast fitness (ln)” value was -0.209.
Consider U2C C27U C46U C66U A69G A70U, for which the “yeast fitness (ln)” value is -0.137.
As for G1A U2C C27U C46U C66U A69G A70G, the figure is -0.11; as for G1A U2C C27U C46U C66A C71U, -0.12.
In the case of G1A G6A C27U C66U A70G, the “yeast fitness (ln)” value was -0.187.
Regarding U2C C66U A70G C71U, the “yeast fitness (ln)” value is -0.0234.
Turning to U2G G6U C27U A43C C46U C66U A70U, the “yeast fitness (ln)” value was -0.227.
As to G1A U2G G6U C46U C66U A69G A70U C71U, the “yeast fitness (ln)” value was -0.441.
As for G6U C27U A43C C66A A69G A70G, the figure is -0.453; as for G1A A69G A70G C71U, -0.0385; as for G1A U2C C27U A43C C46U C66U A70G C71U, -0.4.
Consider G1A U2G A43C C66U A69G A70G, for which the “yeast fitness (ln)” value is -0.328.
As for G1A C27U A43C C46U C66A C71U, the figure is -0.231; as for U2C G6U C66U A69G C71U, -0.176.
For U2C G6U C27U A43C A69G A70G C71U, the “yeast fitness (ln)” value is -0.281.
Consider U2C G6U C27U C66U A69G A70U, for which the “yeast fitness (ln)” value is -0.378.
Consider U2C G6A C71U, for which the “yeast fitness (ln)” value was -0.0812.
With U2C G6A C27U C46U C66U A69G A70U C71U, the “yeast fitness (ln)” value was -0.289.
Take G1A G6U A43C C46U C66A A70G: the “yeast fitness (ln)” value is -0.17.
Turning to G1A U2G C27U C66U A70U C71U, the “yeast fitness (ln)” value was -0.365.
On to G1A U2G G6A C27U C66U A69G A70U, for which the “yeast fitness (ln)” value was -0.26.
Regarding G1A U2G G6A C27U A43C C46U C66U A70U, the “yeast fitness (ln)” value was -0.226.
On to U2G G6U C27U C66A A69G A70G, for which the “yeast fitness (ln)” value is -0.145.
As for G1A U2C C46U A69G A70U C71U, the figure is -0.257.
Take G1A U2C C27U C66U A70U: the “yeast fitness (ln)” value was -0.108.
Turning to U2C C66U C71U, the “yeast fitness (ln)” value was -0.0912.
Take G1A U2C G6U C66U A70U: the “yeast fitness (ln)” value was -0.153.
Consider G6A C27U A43C C46U C66A C71U, for which the “yeast fitness (ln)” value was -0.328.
With U2G G6A C27U A43C C66U A70U C71U, the “yeast fitness (ln)” value was -0.339.
With G6U C27U A43C C66A A69G, the “yeast fitness (ln)” value is -0.264.
With U2G A43C C66A A69G A70U, the “yeast fitness (ln)” value is -0.231.
Take U2G C27U C46U C66U A69G: the “yeast fitness (ln)” value was -0.211.
